According to ChEMBL document CHEMBL4014339, “Discovery of 1,4-Benzodiazepine-2,5-dione (BZD) Derivatives as Dual Nucleotide Binding Oligomerization Domain Containing 1/2 (NOD1/NOD2) Antagonists Sensitizing Paclitaxel (PTX) To Suppress Lewis Lung Carcinoma (LLC) Growth in Vivo” (J Med Chem, 2017):
The source made the active and inactive calls. No cut-off for these calls is given here.

Assays:
[1] = molecular target: T1, Nucleotide-binding oligomerization domain-containing protein 1 (Homo sapiens) (UniProt Q9Y239); test: Inhibition of NOD1 in human PBMC-derived macrophages assessed as reduction in C12-iE-DAP-stimulated TNFalpha mRNA expression at 10 uM preincubated for 1 hr followed by C12-iE-DAP stimulation for 90 mins by RT-qPCR analysis
T1 sequence (whole entry): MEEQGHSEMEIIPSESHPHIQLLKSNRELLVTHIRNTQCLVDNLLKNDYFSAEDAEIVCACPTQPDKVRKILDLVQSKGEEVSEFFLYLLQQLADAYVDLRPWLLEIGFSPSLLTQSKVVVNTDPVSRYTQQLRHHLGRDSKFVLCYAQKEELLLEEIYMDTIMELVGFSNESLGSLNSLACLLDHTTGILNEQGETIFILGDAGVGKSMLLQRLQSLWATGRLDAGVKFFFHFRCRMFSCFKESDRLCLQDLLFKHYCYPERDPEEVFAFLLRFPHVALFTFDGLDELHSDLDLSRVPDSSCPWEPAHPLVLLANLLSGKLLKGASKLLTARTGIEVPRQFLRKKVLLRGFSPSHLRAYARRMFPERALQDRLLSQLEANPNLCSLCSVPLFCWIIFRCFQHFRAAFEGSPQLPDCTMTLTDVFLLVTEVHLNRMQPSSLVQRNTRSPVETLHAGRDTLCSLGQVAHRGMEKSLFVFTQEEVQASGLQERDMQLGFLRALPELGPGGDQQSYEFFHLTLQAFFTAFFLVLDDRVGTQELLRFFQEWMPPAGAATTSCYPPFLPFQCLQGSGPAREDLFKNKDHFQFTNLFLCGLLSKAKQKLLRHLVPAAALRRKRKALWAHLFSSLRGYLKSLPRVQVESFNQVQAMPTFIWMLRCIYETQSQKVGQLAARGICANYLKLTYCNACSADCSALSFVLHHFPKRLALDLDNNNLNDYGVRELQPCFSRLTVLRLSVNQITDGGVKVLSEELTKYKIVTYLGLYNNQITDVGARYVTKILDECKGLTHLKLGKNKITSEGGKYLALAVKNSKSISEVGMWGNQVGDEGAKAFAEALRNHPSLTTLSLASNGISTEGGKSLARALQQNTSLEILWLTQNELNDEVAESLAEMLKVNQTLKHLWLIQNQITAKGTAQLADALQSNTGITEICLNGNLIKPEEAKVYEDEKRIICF
Summary of the method: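 Human CD14+ monocytes from donor PBMC, differentiated 7 days with M-CSF 20 ng/mL to macrophages; 1.0 × 10^6 cells pretreated 1 h with compound (final 0.1% DMSO), then C12-iE-DAP 500 ng/mL or MDP 5 μg/mL for 90 min. IL-6/TNF-α mRNA by qRT-PCR, normalized to GAPDH; stimulated response set to 100%.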

[2] = molecular target: T1, Nucleotide-binding oligomerization domain-containing protein 1 (Homo sapiens); test: Inhibition of NOD1 in human THP1 cells assessed as suppression of C12-iE-DAP-stimulated RIP2 phosphorylation at 1 to 10 uM preincubated for 1 hr followed by C12-iE-DAP stimulation after 45 mins by Western blot analysis; assay type: cell-based
Summary of the method: (§1)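 PMA (20 ng/mL, 48 h)-differentiated THP1 macrophages rested 24 h in PMA-free medium, serum-starved (0.1% FBS) overnight, pretreated 1 h with compound, stimulated 45 min with C12-iE-DAP 50 ng/mL. Lysates run on 8% SDS-PAGE, immunoblotted for phospho and total RIP2, p38, JNK, ERK and IκBα.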

[3] = molecular target: T2, Nucleotide-binding oligomerization domain-containing protein 2 (Homo sapiens, UniProt Q9HC29); test: Inhibition of human NOD2 expressed in HEK293 cells assessed as reduction in MDP-stimulated IL8 secretion preincubated with compound followed by MDP stimulation measured after 24 hrs by ELISA; assay type: cell-based
[4] = molecular target: T1, Nucleotide-binding oligomerization domain-containing protein 1 (Homo sapiens); test: Antagonist activity at human NOD1 expressed in HEK-blue cells assessed as inhibition of C12-iE-DAP-stimulated cell activation at 5 uM preincubated for 3 hrs followed by C12-iE-DAP addition measured after 20 hrs by SEAP reporter gene assay; assay type: cell-based
[5] = molecular target: T2, Nucleotide-binding oligomerization domain-containing protein 2; test: Inhibition of human NOD2 expressed in HEK293 cells assessed as suppression of MDP-stimulated ERK phosphorylation preincubated for 1 hr followed by MDP stimulation measured after 1 hr by Western blot analysis
[6] = molecular target: T2, Nucleotide-binding oligomerization domain-containing protein 2; test: Inhibition of NOD2 in human PBMC-derived macrophages assessed as reduction of MDP-mediated decrease in IkBalpha levels at 1 to 10 uM preincubated for 1 hr followed by MDP stimulation for 1 hr by Western blot analysis
[7] = molecular target: T2, Nucleotide-binding oligomerization domain-containing protein 2; test: Inhibition of human NOD2 expressed in HEK293 cells assessed as suppression of MDP-stimulated RIP2 phosphorylation preincubated for 1 hr followed by MDP stimulation measured after 1 hr by Western blot analysis
[8] = molecular target: T2, Nucleotide-binding oligomerization domain-containing protein 2; test: Inhibition of human NOD2 expressed in HEK293 cells assessed as suppression of MDP-stimulated JNK phosphorylation preincubated for 1 hr followed by MDP stimulation measured after 1 hr by Western blot analysis
[9] = molecular target: T1, Nucleotide-binding oligomerization domain-containing protein 1 (Homo sapiens); test: Inhibition of NOD1 in human PBMC-derived macrophages assessed as reduction of C12-iE-DAP-mediated decrease in IkBalpha levels at 1 to 10 uM preincubated for 1 hr followed by C12-iE-DAP stimulation for 45 mins by Western blot analysis
[10] = molecular target: T1, Nucleotide-binding oligomerization domain-containing protein 1 (Homo sapiens); test: Inhibition of NOD1 in human THP1 cells assessed as suppression of C12-iE-DAP-stimulated p38 phosphorylation at 1 to 10 uM preincubated for 1 hr followed by C12-iE-DAP stimulation after 45 mins by Western blot analysis; assay type: cell-based; summary of the method: as §1
[11] = molecular target: T2, Nucleotide-binding oligomerization domain-containing protein 2; test: Inhibition of NOD2 in human PBMC-derived macrophages assessed as reduction in MDP-stimulated p38 phosphorylation at 1 to 10 uM preincubated for 1 hr followed by MDP stimulation for 1 hr by Western blot analysis
[12] = organism: Homo sapiens; test: Inhibition of human SEAP assessed as decrease in substrate hydrolysis at 10 uM

T2 sequence (Q9HC29 whole entry, the tested form may be a part): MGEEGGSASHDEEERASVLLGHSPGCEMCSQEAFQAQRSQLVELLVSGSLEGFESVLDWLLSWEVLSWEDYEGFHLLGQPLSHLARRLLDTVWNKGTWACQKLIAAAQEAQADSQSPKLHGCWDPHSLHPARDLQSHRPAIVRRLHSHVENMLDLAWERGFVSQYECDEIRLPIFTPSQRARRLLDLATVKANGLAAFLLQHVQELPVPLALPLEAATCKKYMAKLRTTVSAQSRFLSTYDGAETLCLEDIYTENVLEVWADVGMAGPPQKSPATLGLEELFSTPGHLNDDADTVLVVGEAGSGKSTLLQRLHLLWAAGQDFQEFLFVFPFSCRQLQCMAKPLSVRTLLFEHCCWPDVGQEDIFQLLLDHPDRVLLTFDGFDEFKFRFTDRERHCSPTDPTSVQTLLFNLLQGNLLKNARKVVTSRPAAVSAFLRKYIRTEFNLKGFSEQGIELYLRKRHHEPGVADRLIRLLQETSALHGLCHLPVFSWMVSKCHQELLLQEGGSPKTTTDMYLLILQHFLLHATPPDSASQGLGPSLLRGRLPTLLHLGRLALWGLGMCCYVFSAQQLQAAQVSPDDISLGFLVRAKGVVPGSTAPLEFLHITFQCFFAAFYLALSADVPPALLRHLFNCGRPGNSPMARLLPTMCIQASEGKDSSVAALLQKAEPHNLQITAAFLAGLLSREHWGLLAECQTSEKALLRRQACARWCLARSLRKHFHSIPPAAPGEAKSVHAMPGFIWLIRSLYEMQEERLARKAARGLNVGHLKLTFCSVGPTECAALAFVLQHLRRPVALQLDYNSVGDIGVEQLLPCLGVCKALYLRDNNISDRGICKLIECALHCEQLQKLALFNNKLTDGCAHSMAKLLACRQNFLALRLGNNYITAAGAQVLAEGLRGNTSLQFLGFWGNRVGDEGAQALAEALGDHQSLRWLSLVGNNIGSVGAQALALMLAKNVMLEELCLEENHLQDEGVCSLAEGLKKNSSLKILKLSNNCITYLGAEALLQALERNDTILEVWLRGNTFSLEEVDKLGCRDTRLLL

For `CCCNC(=O)CC[C@H]1NC(=O)c2cc(Oc3cccc(N(C)C)c3)c(NC(=O)COCc3ccccc3)cc2NC1=O`, the inhibition [1] was 35.2%, the inhibition [2] was “Active” and the inhibition [3] was “Dose-dependent effect”. For the same molecule, the inhibition [4] was 77.7%, the inhibition [5] was “Dose-dependent effect” and the inhibition [6] was “Active”. The inhibition [7] was “Dose-dependent effect”, the inhibition [8] was “Dose-dependent effect” and the inhibition [9] was “Active”. For the same molecule, the inhibition [10] was “Active”, the inhibition [11] was “Active” and the inhibition [12] was “inactive”.
